We go through 6 compounds from ChEMBL document CHEMBL4699461, “Enhanced Production and Anticancer Properties of Photoactivated Perylenequinones” (J Nat Prod, 2020).

The test system of assay [1] is SK-MEL-28. Put plainly: Cytotoxicity against human SK-MEL-28 cells assessed as reduction in cell viability preincubated for 16 hrs in dark condition subsequently incubated for 48 hrs by alamar blue assay. Format: cell-based. A digest of the protocol:
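SK-MEL-28 human melanoma cells, ~550,000–600,000 cells/mL, settled 3 h at 37 °C, 5% CO₂. Compounds were serially diluted in DPBS and tested over 1 nM to 300 μM. Plates were kept dark in the incubator for 16 h, then 48 h more. alamarBlue was then added for 15–16 h, and viability was read by fluorescence (ex 530, em 620 nm) to give EC₅₀.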
On the technique in general: Alamar Blue is a resazurin reagent that responds to reducing activity.

Assay [2] deals with SK-MEL-28. Put plainly: Phototoxicity against human SK-MEL-28 cells assessed as reduction in cell viability preincubated for 16 hrs followed by irradiated with 100 J/cm2 625 nanometer red light for 60 mins and measured after 48 hrs by alamar blue assay. To be noted: SK-MEL-28, light or radiation study. In kind it is functional, cell-based. Put shortly: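 Cells (SK-MEL-28, ~550,000–600,000 cells/mL) were dosed with compound at 1 nM–300 μM in DPBS dilutions, with a 16 h drug-to-light interval at 37 °C. They were irradiated with a 625 nm LED array at 27.8 mW/cm² to 100 J/cm². After 48 h of incubation, alamarBlue was added for 15–16 h and fluorescence was read (ex 530, em 620 nm) to give EC₅₀.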

Assay [3] deals with SK-MEL-28. The experiment in a line: Phototherapeutic index, ratio of EC50 for cytotoxicity against human SK-MEL-28 cells in dark condition to EC50 for phototoxicity against human SK-MEL-28 cells preincubated for 16 hrs followed by irradiated with 100 J/cm2 400 to 700 nanometer visible light for 48 mins.
Assay [4] relates to SK-MEL-28. Put plainly: Phototherapeutic index, ratio of EC50 for cytotoxicity against human SK-MEL-28 cells in dark condition to EC50 for phototoxicity against human SK-MEL-28 cells preincubated for 16 hrs followed by irradiated with 100 J/cm2 625 nanometer red light for 60 mins. A digest of the protocol:
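PI for red light, calculated as dark EC₅₀ divided by red-light EC₅₀ in SK-MEL-28 cells. Viability was read 48 h later by alamarBlue fluorescence.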

The subject of assay [5] is SK-MEL-28. Put plainly: Phototoxicity against human SK-MEL-28 cells assessed as reduction in cell viability preincubated for 16 hrs followed by irradiated with 100 J/cm2 400 to 700 nanometer visible light for 48 mins and measured after 48 hrs by alamar blue assay. To be noted: SK-MEL-28, light or radiation study.

Bounds are passed on as bounds.

For orientation: EC50 means the concentration at which the effect is half-maximal. Regarding `COC1=C(C(C)=O)C2=C(C)Cc3c(OC)c(=O)c(O)c4cc(OC)c5c(OC)cc(O)c6c(c2c3c4c56)C1=O`, the EC50 in assay [1] worked out at 43700 nM; in assay [2], 15.7 nM; in assay [5], 14.7 nM. For the same compound, the “Ratio EC50” value in assay [3] came out at 2973; in assay [4] it was 2783.
In the case of `COc1c(O)c2c(=O)cc(OC)c3c4c(OC)cc(O)c5c(=O)c(OC)c6c(c(c1[C@H](C(C)=O)[C@](C)(O)C6)c23)c54`, the EC50 in assay [1] stood at 130000 nM; in assay [2], 59.2 nM; in assay [5], 53.5 nM. In addition, the “Ratio EC50” value in assay [3] turned out to be 2430; in assay [4], 2196.
As for `COC1=C2c3c4c5c(c(O)cc(OC)c5c5c(OC)cc(O)c(c35)C1=O)C(=O)[C@H](OC)[C@]41C[C@](C)(O)[C@H]2[C@]1(C)O`, the EC50 is greater than 300000 nM in assay [1], 1280 nM in assay [2] and 135 nM in assay [5]. In addition, the “Ratio EC50” value in assay [3] is greater than 2222; in assay [4], greater than 234.
Taken in the same sequence, the figures for `COC1=C2c3c4c5c(c(O)cc(OC)c5c5c(OC)cc(O)c(c35)C1=O)C(=O)[C@H](OC)[C@]41C[C@@](C)(O)[C@H]2[C@]1(C)O` were 132000 nM, 603 nM, 172 nM, 767 and 219.
Taken in the same sequence, the figures for `COC1=C2c3c4c5c(c(O)cc(OC)c5c5c(OC)cc(O)c(c35)C1=O)C(=O)C[C@]41C[C@](C)(O)[C@H]2[C@]1(C)O` were 98700 nM, 2550 nM, 176 nM, 561 and 39.
Regarding `COc1c(O)c2c(=O)cc(OC)c3c4c(OC)cc(=O)c5c(O)c(OC)c6c(c(c1C[C@@](C)(O)[C@@H]6C(C)=O)c23)c54`, the figures for the EC50 in assay [1], in assay [2] and in assay [5] were 39300 nM, 15.3 nM and 10.3 nM, respectively. The “Ratio EC50” value is listed as 3816 in assay [3] and 2569 in assay [4].
